Measurements: paper PMC3926093 (Biochemistry, 2013)

Target: LigAB (Sphingobium sp. SYK-6, UniProt P22635+P22636)
Experiment: inhibition of PCA dioxygenation, O2 consumption, Clark-type electrode
Assay type: biochemical
Conditions: read-out: % inhibition ^b
Method in brief: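 Anaerobically purified LigAB (His-tag removed) started the reaction at 3–7 nM final. Reactions ran in air-saturated 50 mM Tris pH 7.5 at 25 °C with 500 μM PCA plus 1 mM test compound, read by O2 consumption. Percent inhibition came from comparing rates with those of PCA-only assays run directly before and after.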

Chain of LigAB (P22635 whole entry): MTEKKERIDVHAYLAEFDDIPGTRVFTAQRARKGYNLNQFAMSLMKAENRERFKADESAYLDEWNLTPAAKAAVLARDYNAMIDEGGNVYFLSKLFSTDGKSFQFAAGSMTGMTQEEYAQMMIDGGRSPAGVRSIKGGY
Chain of LigAB (P22636 whole entry): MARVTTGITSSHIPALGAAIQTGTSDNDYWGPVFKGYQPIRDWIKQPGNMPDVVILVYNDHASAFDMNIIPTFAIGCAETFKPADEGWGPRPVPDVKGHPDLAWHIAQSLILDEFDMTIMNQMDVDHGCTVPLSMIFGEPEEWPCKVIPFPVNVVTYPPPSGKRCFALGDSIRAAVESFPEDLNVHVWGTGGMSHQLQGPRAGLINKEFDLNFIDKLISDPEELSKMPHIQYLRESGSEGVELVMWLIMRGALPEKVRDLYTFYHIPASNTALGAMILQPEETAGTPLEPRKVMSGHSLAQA

inhibition at 1000 µM | SMILES
28% | Cc1ccc(O)c(O)c1 [4-methylcatechol]
31% | O=[N+]([O-])c1ccc(O)c(O)c1 [4-nitrocatechol]
